Consider ten molecules from ChEMBL document CHEMBL1157870, “Synthesis of 3-((2,4-dichlorophenoxy)methyl)-1,2,4-triazolo(thiadiazoles and thiadiazines) as anti-inflammatory and molluscicidal agents” (Eur J Med Chem, 2010).

The test system of data set [1] is Rattus norvegicus. The data set is described as follows: Antiinflammatory activity against carrageenan-induced paw edema in po dosed rat administered 1 hr before carrageenan challenge assessed after 3 hrs. It counts as functional. The method in brief:
(§1)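 Rats of about 200 g dosed orally; 1 h later, 1 mg carrageenan in […] physiological solution injected subplantar into the hind left paw. Paw volume measured hourly for 4 h by plethysmometer, dipping the paw in 0.45% saline. Read-out is % change in paw volume versus baseline, given as % inhibition of oedema ± S.E. Indomethacin served as reference.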

For data set [2], the system named is Rattus norvegicus. In words: Antiinflammatory activity against carrageenan-induced paw edema in po dosed rat administered 1 hr before carrageenan challenge assessed after 1 hr. It counts as functional. The method in brief:
as §1
A general note: In the carrageenan paw model, swelling and tenderness develop within hours.

The subject of data set [3] is Rattus norvegicus. The data set is described as follows: Antiinflammatory activity against carrageenan-induced paw edema in po dosed rat administered 1 hr before carrageenan challenge assessed after 4 hrs. It counts as functional. The essentials: as §1
Data set [4] deals with Rattus norvegicus. In words: Antiinflammatory activity against carrageenan-induced paw edema in po dosed rat administered 1 hr before carrageenan challenge assessed after 2 hrs. It counts as functional. The method in brief: as §1
In data set [5] the test system is Biomphalaria alexandrina. The data set is described as follows: Molluscicidal activity against Biomphalaria alexandrina assessed as mortality at 10 ppm after 24 hrs. The class given is organism-based. Particulars: in vivo. The method in brief:
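Compounds dissolved with a few drops of Tween 20 and 2 mL DMSO, then diluted with untreated Nile raw water to 1, 5 or 10 ppm in aerated glass jars. Ten snails per concentration held 24 h at 25 °C. Mean number killed over three repeats recorded. Controls received Tween 20/DMSO in water; Bayluscide served as reference. Follows WHO guidelines, modified.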

For `COc1ccc(-c2nn3c(COc4ccc(Cl)cc4Cl)nnc3s2)cc1`, the “inhibition (INH)” value in data set [1] turned out to be 56.34%; in data set [2], 26.75%; in data set [3], 44.34%; in data set [4] it was 46.22%.

As for `COc1ccc2c(c1)c(CC(=O)O)c(C)n2C(=O)c1ccc(Cl)cc1` [INDOMETHACIN], the “inhibition (INH)” value was 26.29% in data set [1], 24.8% in data set [2], 20.19% in data set [3] and 20.97% in data set [4].

For the molecule `O=C(Nc1ccc([N+](=O)[O-])cc1Cl)c1cc(Cl)ccc1O` [NICLOSAMIDE], the Activity result in data set [5] was “Toxic”.

In the case of `O=[N+]([O-])c1ccc(-c2nn3c(COc4ccc(Cl)cc4Cl)nnc3s2)c([N+](=O)[O-])c1`, the “inhibition (INH)” value in data set [1] is given as 68.04%; in data set [2], 32.16%; in data set [3], 63.95%; in data set [4], 66.06%.

Turning to `Clc1ccc(OCc2nnc3n2N=C(c2ccccc2)CS3)c(Cl)c1`, the “inhibition (INH)” value in data set [1] came out at 60.42%; in data set [2], 27.66%; in data set [3] it was 48.51%; in data set [4], 45.62%.

On to `Clc1ccc(OCc2nnc3n2N=C(c2cc4ccccc4o2)/C(=C/c2cn(-c4ccccc4)nc2-c2cc4ccccc4o2)S3)c(Cl)c1`, for which the “inhibition (INH)” value came to 59.66% in data set [1], 29.71% in data set [2], 35.78% in data set [3] and 41.32% in data set [4].

Take `Nn1c(S)nnc1COc1ccc(Cl)cc1Cl`: the “inhibition (INH)” value was determined as 102.8511% in data set [1], 50% in data set [2], 81.75% in data set [3] and 60.3% in data set [4]. Also, the Activity result in data set [5] was “Toxic”.

In the case of `Clc1ccc(OCc2nn3c(COc4ccc(Cl)cc4Cl)nnc3s2)c(Cl)c1`, the “inhibition (INH)” value came to 63.15% in data set [1], 26.95% in data set [2], 58.48% in data set [3] and 48.4% in data set [4].

As for `Clc1ccc(OCc2nnc3sc(-c4ccco4)nn23)c(Cl)c1`, the “inhibition (INH)” value is 99.24% in data set [1], 51.38% in data set [2], 93.97% in data set [3] and 54.62% in data set [4].

As for `Clc1ccc(OCc2nnc3snnn23)c(Cl)c1`, the “inhibition (INH)” value is listed as 108.482% in data set [1], 70.78% in data set [2], 74.03% in data set [3] and 94.8% in data set [4]. Moreover, the Activity result in data set [5] is listed as “Toxic”.
